# Experimental data from different studies.
# Each line is one published result; the experiments were not run side by side.
# Target: cAMP-dependent protein kinase catalytic subunit alpha (PRKACA, Homo sapiens, UniProt P17612)
Structure (SMILES),assay,conditions,remaining binding [%]
O=C(O)c1cc(-c2ccc(C3CCNCC3)cc2)c2ccc(-c3ccc(C(F)(F)F)cc3)cc2c1,"cell-free assay, competition with immobilised ligand",1 µM,100
c1cnn2ncc(-c3ccnc(N4CCC45COC5)n3)c2c1,binding,1 µM,100
O=C(c1ccc(Nc2ncc(Cl)c(-c3cc4ccccc4s3)n2)cc1)N1CCC(N2CCCC2)CC1,"binding, competition with immobilised ligand",1 µM,90
O=C(Nc1c[nH]nc1C(=O)NC1CCNCC1)c1cc(F)cc(F)c1,"binding, competition with immobilised ligand",1 µM,100
N#Cc1ccccc1CSc1nnc2c(n1)[nH]c1ccccc12,"binding, competition with immobilised ligand",10 µM,72
Nc1ncc2c(n1)-c1c([nH]c3ccc(C#CC4CC4)cc13)CCCC2,"binding, competition with immobilised ligand",1 µM,86
C=CC(=O)N1CCC(C(=O)NCC(=O)N2CCN(c3nc(-c4cnc(N)nc4C(F)F)nc(N4CCOCC4)n3)CC2)CC1,"binding, competition with immobilised ligand",1 µM,100
CN(C)c1nccc(-c2cnc3ncccn23)n1,binding,1 µM,83
COCCOc1nc(-c2ccc(Cl)nc2)nc2c1CN(C(=O)c1ncn3ccccc13)CC2,"cell-free assay, competition with immobilised ligand",0.1 µM,82
O=C(c1ccc(Nc2nccc(-c3cc4ccccc4s3)n2)cc1)N1CCC(N2CCCC2)CC1,"binding, competition with immobilised ligand",1 µM,100
FC(F)(F)Oc1cccc(-c2cnc3ccc(-c4ccncc4)nn23)c1,"cell-free assay, competition with immobilised ligand",5 µM,91
CN(C)c1nccc(-c2cnn3ncccc23)n1,binding,1 µM,100
O=C(Nc1ccc(Oc2ccc(F)cc2)cc1)N1CCc2ncccc2[C@H]1c1ccc(F)cc1,"cell-free assay, competition with immobilised ligand",1 µM,95
C[C@@H]1CN(c2ccc3ncc(-c4ccc5[nH]nc(C6CC6)c5c4)n3n2)C[C@H](C)O1,"binding, competition with immobilised ligand",50 nM,88
COc1ccc2c(c1)O[C@@H](c1ccc(OC)c(OC)c1)C[C@H]2NC(=O)C1(c2ccc3c(c2)OC(F)(F)O3)CC1,"cell-free assay, competition with immobilised ligand",1 µM,100
COc1ncc2cc3ccccc3nc2c1C#N,"cell-free assay, competition with immobilised ligand",5 µM,100
CNC(=O)[C@@H]1CC[C@@H](n2c(-c3ccc4cnccc4c3)nc3ccc(C(=O)NCc4cccc(C(N)=O)c4)cc32)C1,"binding, competition with immobilised ligand",1 µM,100
O=C(N1CCS(=O)(=O)CC1)N1C[C@H](c2ccc(OC(F)(F)F)cc2)C[C@H](c2nc(C3CC3)no2)C1,"cell-free assay, competition with immobilised ligand",1 µM,100
Cc1cnc(Nc2ccc(C(=O)N3CCC(N4CCCC4)CC3)cc2)nc1-c1cc2ccccc2s1,"binding, competition with immobilised ligand",1 µM,67
C[C@H]1CCN(c2nccc(-c3cnn4ncccc34)n2)C1,binding,1 µM,100
Cc1c(C(=O)O)cc(-c2ccc(C3CCNCC3)cc2)c2ccc(-c3ccc(C(F)(F)F)cc3)cc12,"cell-free assay, competition with immobilised ligand",1 µM,100
